Test results published in ChEMBL document CHEMBL4325837, “Discovery of novel NO-releasing celastrol derivatives with Hsp90 inhibition and cytotoxic activities” (Eur J Med Chem, 2018).
Values belong to the compound of their own block, whether it stands above or below them. Calls of active or inactive are those of the source. No cut-off for these calls is given here.

Columns and labels:
[1] = tested on: MCF7; assay: Antiproliferative activity against human MCF7 cells after 48 hrs by MTT assay; assay type: functional, cell-based; settings: MCF7, 48 h
In short: (§1)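 MTT assay. Cells were seeded at 5.0 × 10⁴ cells/ml in 100 μL per well and grown 24 h. They were then exposed to a range of concentrations for 48 h. MTT (5 mg/ml) was added for 4 h, the supernatant was removed and DMSO was added. OD was read at 570 nm. Assays were run in triplicate and IC50 is reported as mean ± SD, n = 3.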

[2] = tested on: HOS; assay: Antiproliferative activity against human HOS cells after 48 hrs by MTT assay; assay type: functional, cell-based; in short: as §1
[3] = tested on: A549; assay: Antiproliferative activity against human A549 cells after 48 hrs by MTT assay; assay type: functional, cell-based; settings: A549, 48 h; in short: as §1
[4] = tested on: HepG2; assay: Antiproliferative activity against human HepG2 cells after 48 hrs by MTT assay; assay type: functional, cell-based; settings: HepG2, 48 h; in short: as §1
[5] = tested on: A549; assay: Induction of apoptosis in human A549 cells assessed as viable cells at 0.6 uM after 48 hrs by Annexin V-FITC/propidium iodide staining-based flow cytometric analysis (reference value: 98.5%); assay type: functional; settings: A549, 48 h, read-out: Activity
In short: (§2)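 A549 cells (4 × 10⁵ per 6 cm dish) were grown 24 h, then treated for 48 h. Cells were harvested, washed twice with cold PBS and resuspended in 250 μL binding buffer with 2.5 μL PI and 2.5 μL Annexin V-FITC. After 15 min at room temperature in the dark, they were analysed by flow cytometry for early and late apoptotic fractions.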

[6] = tested on: A549; assay: Induction of apoptosis in human A549 cells assessed as early apoptotic cells at 0.3 uM after 48 hrs by Annexin V-FITC/propidium iodide staining-based flow cytometric analysis (reference value: 0.5%); assay type: functional; in short: as §2
[7] = tested on: A549; assay: Induction of apoptosis in human A549 cells assessed as necrotic cells at 0.6 uM after 48 hrs by Annexin V-FITC/propidium iodide staining-based flow cytometric analysis (reference value: 0.6%); assay type: functional; in short: as §2
[8] = tested on: A549; assay: Induction of apoptosis in human A549 cells assessed as late apoptotic cells at 1.2 uM after 48 hrs by Annexin V-FITC/propidium iodide staining-based flow cytometric analysis (reference value: 0.4%); assay type: functional
[9] = Drug metabolism in human A549 cells assessed as nitric oxide release at 4 uM measured up to 24 hrs; assay type: ADME, cell-based; settings: a549, 24 h
In short: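 A549 cells were seeded at 5.0 × 10⁴ cells/ml in 100 μL wells and grown 24 h at 37 °C. Hybrids were added at 4 μM for varying times, with 24 h used for the full set. NO was measured with a Nitrate/Nitrite assay kit against a standard curve, reading OD at 550 nm. Values are the mean of three independent experiments.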

[10] = tested on: A549; assay: Induction of apoptosis in human A549 cells assessed as viable cells at 1.2 uM after 48 hrs by Annexin V-FITC/propidium iodide staining-based flow cytometric analysis (reference value: 98.5%); assay type: functional; settings: A549, 48 h, read-out: Activity
[11] = tested on: A549; assay: Cell cycle arrest in human A549 cells assessed as accumulation at G1 phase at 0.2 uM by after 24 hrs by RNase A/propidium iodide staining-based flow cytometric analysis (reference value: 46.97%); assay type: functional
[12] = tested on: A549; assay: Cell cycle arrest in human A549 cells assessed as accumulation at S phase at 0.4 uM by after 24 hrs by RNase A/propidium iodide staining-based flow cytometric analysis (reference value: 28.11%); assay type: functional
[13] = tested on: A549; assay: Cell cycle arrest in human A549 cells assessed as accumulation at G1 phase at 0.4 uM by after 24 hrs by RNase A/propidium iodide staining-based flow cytometric analysis (reference value: 46.97%); assay type: functional
[14] = target: T1, Heat shock protein HSP90 (Homo sapiens) (UniProt P07900+P08238); assay: Inhibition of HSP90 in human A549 cells assessed as decrease in Akt phosphorylation at 0.5 to 2.5 uM after 24 hrs by Western blot analysis; assay type: cell-based
In short: (§3)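 A549 cells (5 × 10⁵ per 6 cm dish) were grown 24 h, then treated for 24 h. Cells were lysed and the lysate spun at 10,000 g for 20 min at 4 °C. Protein was adjusted to 3 mg/ml by BCA and run on 10% SDS-PAGE. Blots were probed with monoclonal antibodies for Cdk4, Hsp90, p-Akt and Akt, with β-actin as internal control.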

[15] = tested on: A549; assay: Induction of apoptosis in human A549 cells assessed as necrotic cells at 1.2 uM after 48 hrs by Annexin V-FITC/propidium iodide staining-based flow cytometric analysis (reference value: 0.6%); assay type: functional
[16] = target: T1, Heat shock protein HSP90 (Homo sapiens); assay: Inhibition of HSP90 in human A549 cells assessed as decrease in CDK4 protein expression at 0.5 to 2.5 uM after 24 hrs by Western blot analysis; assay type: cell-based; in short: as §3
[17] = tested on: A549; assay: Induction of apoptosis in human A549 cells assessed as late apoptotic cells at 0.6 uM after 48 hrs by Annexin V-FITC/propidium iodide staining-based flow cytometric analysis (reference value: 0.4%); assay type: functional; in short: as §2
[18] = tested on: A549; assay: Cell cycle arrest in human A549 cells assessed as accumulation at G2 phase at 0.8 uM by after 24 hrs by RNase A/propidium iodide staining-based flow cytometric analysis (reference value: 24.84%); assay type: functional
[19] = tested on: A549; assay: Cell cycle arrest in human A549 cells assessed as accumulation at G2 phase at 0.4 uM by after 24 hrs by RNase A/propidium iodide staining-based flow cytometric analysis (reference value: 24.84%); assay type: functional
[20] = tested on: A549; assay: Induction of apoptosis in human A549 cells assessed as chromatin condensation at 0.3 to 1.2 uM after 48 hrs by Hoechst 33342 staining based fluorescent microscopic method; assay type: functional, cell-based
In short: (§4)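 A549 cells (4 × 10⁵ per 6 cm dish) were grown 24 h, then treated for 48 h. Cells were washed twice with PBS, stained with Hoechst 33342 (10 µg/ml) for 5 min at room temperature in the dark, and examined by fluorescence microscopy for chromatin condensation and nuclear fragmentation.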

[21] = tested on: A549; assay: Cell cycle arrest in human A549 cells assessed as accumulation at S phase at 0.2 uM by after 24 hrs by RNase A/propidium iodide staining-based flow cytometric analysis (reference value: 28.11%); assay type: functional
[22] = tested on: A549; assay: Induction of apoptosis in human A549 cells assessed as nuclear fragmentation at 0.3 to 1.2 uM after 48 hrs by Hoechst 33342 staining based fluorescent microscopic method; assay type: functional, cell-based; in short: as §4
[23] = target: T1, Heat shock protein HSP90 (Homo sapiens); assay: Inhibition of HSP90 in human A549 cells at 0.5 to 2.5 uM after 24 hrs by Western blot analysis; assay type: cell-based; in short: as §3
[24] = tested on: A549; assay: Induction of apoptosis in human A549 cells assessed as early apoptotic cells at 1.2 uM after 48 hrs by Annexin V-FITC/propidium iodide staining-based flow cytometric analysis (reference value: 0.5%); assay type: functional
[25] = tested on: A549; assay: Induction of apoptosis in human A549 cells after 48 hrs by Annexin V-FITC/propidium iodide staining-based flow cytometric analysis; assay type: functional, cell-based; in short: as §2
[26] = tested on: A549; assay: Cell cycle arrest in human A549 cells assessed as accumulation at G1 phase at 0.8 uM by after 24 hrs by RNase A/propidium iodide staining-based flow cytometric analysis (reference value: 46.97%); assay type: functional
[27] = tested on: A549; assay: Induction of apoptosis in human A549 cells assessed as early apoptotic cells at 0.6 uM after 48 hrs by Annexin V-FITC/propidium iodide staining-based flow cytometric analysis (reference value: 0.5%); assay type: functional; in short: as §2
[28] = tested on: A549; assay: Cell cycle arrest in human A549 cells assessed as accumulation at G2 phase at 0.2 uM by after 24 hrs by RNase A/propidium iodide staining-based flow cytometric analysis (reference value: 24.84%); assay type: functional
[29] = tested on: A549; assay: Cell cycle arrest in human A549 cells assessed as accumulation at S phase at 0.8 uM by after 24 hrs by RNase A/propidium iodide staining-based flow cytometric analysis (reference value: 28.11%); assay type: functional
[30] = tested on: A549; assay: Induction of apoptosis in human A549 cells assessed as necrotic cells at 0.3 uM after 48 hrs by Annexin V-FITC/propidium iodide staining-based flow cytometric analysis (reference value: 0.6%); assay type: functional; in short: as §2
[31] = tested on: A549; assay: Induction of apoptosis in human A549 cells assessed as viable cells at 0.3 uM after 48 hrs by Annexin V-FITC/propidium iodide staining-based flow cytometric analysis (reference value: 98.5%); assay type: functional; settings: A549, 48 h, read-out: Activity; in short: as §2
[32] = tested on: A549; assay: Induction of apoptosis in human A549 cells assessed as late apoptotic cells at 0.3 uM after 48 hrs by Annexin V-FITC/propidium iodide staining-based flow cytometric analysis (reference value: 0.4%); assay type: functional; in short: as §2

Structure (SMILES): CC1=C(O)C(=O)C=C2C1=CC=C1[C@@]2(C)CC[C@@]2(C)[C@@H]3C[C@](C)(C(=O)OCCCCCCO[N+](=O)[O-])CC[C@]3(C)CC[C@]12C
- IC50 [1]: 3.17 µM
- IC50 [2]: 3.36 µM
- IC50 [3]: 3.67 µM
- IC50 [4]: 4.71 µM

Structure (SMILES): CC1=C(O)C(=O)C=C2C1=CC=C1[C@@]2(C)CC[C@@]2(C)[C@@H]3C[C@](C)(C(=O)OCCCCOc4no[n+]([O-])c4S(=O)(=O)c4ccccc4)CC[C@]3(C)CC[C@]12C
- IC50 [1]: 3.95 µM
- IC50 [2]: 2.47 µM
- IC50 [3]: 2.46 µM
- IC50 [4]: 3.53 µM

Structure (SMILES): CC1=C(O)C(=O)C=C2C1=CC=C1[C@@]2(C)CC[C@@]2(C)[C@@H]3C[C@](C)(C(=O)OCC(C)Oc4no[n+]([O-])c4S(=O)(=O)c4ccccc4)CC[C@]3(C)CC[C@]12C (some centres undefined)
- IC50 [1]: 2.02 µM
- IC50 [2]: 3.03 µM
- IC50 [3]: 2.07 µM
- IC50 [4]: 2.39 µM

Further lines, with some results ahead:

- IC50 [1]: 3.01 µM
- IC50 [3]: 5.32 µM
- IC50 [4]: 3.4 µM
Structure (SMILES): CC1=C(O)C(=O)C=C2C1=CC=C1[C@@]2(C)CC[C@@]2(C)[C@@H]3C[C@](C)(C(=O)OCCCCCO[N+](=O)[O-])CC[C@]3(C)CC[C@]12C
- IC50 [2]: 2.9 µM

- Drug metabolism [9]: Metabolite_Detected
- IC50 [1]: 0.78 µM
- inhibition [14]: Active
- inhibition [16]: Active
- IC50 [3]: 0.43 to 0.48 µM
- inhibition [23]: inactive
- IC50 [4]: 1.41 µM
Structure (SMILES): CC1=C(O)C(=O)C=C2C1=CC=C1[C@@]2(C)CC[C@@]2(C)[C@@H]3C[C@](C)(C(=O)NCCCOc4no[n+]([O-])c4S(=O)(=O)c4ccccc4)CC[C@]3(C)CC[C@]12C
- viability at 0.6 µM [5]: 64.8%
- Activity [6]: 3.1%
- Activity [7]: 5.3%
- Activity [8]: 31%
- viability at 1.2 µM [10]: 46.3%
- Activity [11]: 52.05%
- Activity [12]: 25.12%
- Activity [13]: 56.36%
- IC50 [2]: 0.51 µM
- Activity [15]: 9.8%
- Activity [17]: 20%
- Activity [18]: 16.59%
- Activity [19]: 18.38%
- Activity [20]: Active
- Activity [21]: 27.71%
- Activity [22]: Active
- Activity [24]: 12.9%
- Activity [25]: Dose-dependent effect
- Activity [26]: 61.12%
- Activity [27]: 9.9%
- Activity [28]: 21.12%
- Activity [29]: 25.48%
- Activity [30]: 1.7%
- viability at 0.3 µM [31]: 88.8%
- Activity [32]: 6.4%

- IC50 [3]: 25.5 µM
Structure (SMILES): NCCCOc1no[n+]([O-])c1S(=O)(=O)c1ccccc1
